One test deals with macrophages. The following applies: cited from earlier work.
For test [1], the system named is LAD2 cells endogenously expressing MrgX2. In words: Ca2+ mobilization, LAD2 cells. It counts as cell-based, human. The following applies: for effect of E. coli-LPS on HDP-induced Ca2+ mobilization (summary): Discussion summary. The method in brief: (§1)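 LAD2 cells, kept in StemPro-34 with 100 ng/ml hSCF, were loaded with indo-1 AM (1 μM) for 30 min at room temperature. They were washed and resuspended in HEPES-buffered saline at 0.2 × 10^6 cells per run. E. coli LPS (serotype R515) was given as a 2 min pre-incubation or premixed with the peptide, followed by C3a. Fluorescence was read at excitation 355 nm and emission 410 nm. Traces are representative of three experiments.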

In test [2] the test system is untransfected RBL-2H3 cells, which do not express MrgX2. The settings on record: no MrgX2; cited from earlier work.
Test [3] shares this test system. The settings on record: no MrgX2; cited from earlier work. The source holds these as a separate data set.
The test system of test [4] is LAD2 cells endogenously expressing MrgX2. Put plainly: Degranulation. It counts as cell-based, human. The following applies: for effect of E. coli-LPS on HDP-induced mast cell degranulation (summary): Discussion summary.
For test [5], the system named is C3a receptor. Put plainly: C3a-induced Ca2+ mobilization, LAD2 cells. Format: cell-based, human. The procedure, abridged: as §1
Test [6] relates to C3a receptor. Put plainly: C3a-induced degranulation, LAD2 cells. It counts as cell-based, human. The following applies: LPS 1 and 10 μg/ml, C3a 10 nM, three experiments. The procedure, abridged: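 LAD2 cells (5 × 10^3 per well) in HEPES buffer with 0.1% BSA were pre-treated with buffer or E. coli LPS, then stimulated. Percent β-hexosaminidase release was taken against unstimulated cells lysed in 0.1% Triton X-100. Mean ± SEM, three experiments; two-way ANOVA with Bonferroni.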

No end group written: not given here.

Consider “Human β-defensin3 (GIINTLQKYYCRVRGGRCAVLSCLPKEEQIGKCSTRGRKCCRRKK; not fully specified; ends and bridges not checked; UniProt P81534 23-67, looked up) [hBD3]”, for which, in the test on macrophages, the “inhibition of LPS-induced cytokine generation in macrophages, hBD3” value is reported as “inhibit LPS-induced cytokine generation in macrophages”. For the same substance, the “effect of E. coli-LPS on HDP-induced Ca2+ mobilization (summary)” value in test [1] is “almost complete inhibition”. In test [1] (LAD2, LPS 1 μg/ml premixed with hBD3 100 nM), the “effect of premixed E. coli-LPS on hBD3-induced Ca2+ response” value was “to the same extent as the 2 min pre-incubation protocol”. Moreover, the “effect of E. coli-LPS preincubation on hBD3-induced Ca2+ response” value in test [1] (LAD2, LPS 1 μg/ml, 2 min preincubation, hBD3 100 nM) is reported as “complete inhibition”. Besides, in test [1] (hBD3 100 nM, not back to basal level even after 5 min), the “intracellular Ca2+ response in LAD2 cells” value is reported as “sustained intracellular Ca^2+ response”. Moreover, the “Ca2+ mobilization in untransfected RBL-2H3 cells, earlier work” value in test [2] is given as “unresponsive”. Moreover, the “degranulation in untransfected RBL-2H3 cells, earlier work” value in test [3] is recorded as “unresponsive”. Also, the “effect of E. coli-LPS on HDP-induced mast cell degranulation (summary)” value in test [4] is recorded as “almost complete inhibition”. In test [4] (LAD2, LPS 1 and 10 μg/ml, hBD3 100 nM, mean ± SEM of three experiments), the “effect of E. coli-LPS on hBD3-induced degranulation” value is “substantial inhibition”.

For “C3a: anaphylatoxin C3a; native complement C3a from Complement Technology”, the “effect of mixture of E. coli-LPS and hBD3 on C3a-induced Ca2+ mobilization” value in the test with C3a receptor [5] (LPS 1 μg/ml + hBD3 100 nM, then C3a 10 nM) is “not affected”. Moreover, the “effect of E. coli-LPS on C3a-induced Ca2+ response” value with C3a receptor [5] (LPS 1 μg/ml preincubated, C3a 10 nM) is recorded as “no effect”. The “effect of E. coli-LPS on C3a-induced Ca2+ response (LL-37 experiment)” value in the test on C3a receptor [5] (LPS 10 μg/ml, pre-incubated or mixed with LL-37 1 μM, C3a 10 nM) is recorded as “no effect on the response to C3a”. The “effect of E. coli-LPS on C3a-induced degranulation” value in the test on C3a receptor [6] is reported as “did not inhibit the response to C3a”.

As for “LL-37: human cathelicidin, host defense peptide”, the “effect of E. coli-LPS on HDP-induced Ca2+ mobilization (summary)” value in test [1] is reported as “almost complete inhibition”. Besides, in test [1] (LAD2, LPS 10 μg/ml, 2 min pre-incubation or added simultaneously, LL-37 1 μM), the “effect of E. coli-LPS on LL-37-induced Ca2+ mobilization” value is on record as “ablated”. The “Ca2+ mobilization in untransfected RBL-2H3 cells, earlier work” value in test [2] is “unresponsive”. The “degranulation in untransfected RBL-2H3 cells, earlier work” value in test [3] is listed as “unresponsive”. Also, the “effect of E. coli-LPS on HDP-induced mast cell degranulation (summary)” value in test [4] is “almost complete inhibition”. Also, the “effect of E. coli-LPS on LL-37-induced degranulation” value in test [4] (LAD2, LPS 10 μg/ml, LL-37 1 μM, three experiments) is given as “blocked”.
